{"source": "ChEMBL document CHEMBL4725388", "about": "“Characterization of Aminobenzylphenols as Protein Disulfide Isomerase Inhibitors in Glioblastoma Cell Lines” (J Med Chem, 2020)", "key": {"[1]": {"target": "T1, Protein disulfide-isomerase A3 (Homo sapiens, UniProt P30101)", "T1 sequence (P30101 whole entry)": "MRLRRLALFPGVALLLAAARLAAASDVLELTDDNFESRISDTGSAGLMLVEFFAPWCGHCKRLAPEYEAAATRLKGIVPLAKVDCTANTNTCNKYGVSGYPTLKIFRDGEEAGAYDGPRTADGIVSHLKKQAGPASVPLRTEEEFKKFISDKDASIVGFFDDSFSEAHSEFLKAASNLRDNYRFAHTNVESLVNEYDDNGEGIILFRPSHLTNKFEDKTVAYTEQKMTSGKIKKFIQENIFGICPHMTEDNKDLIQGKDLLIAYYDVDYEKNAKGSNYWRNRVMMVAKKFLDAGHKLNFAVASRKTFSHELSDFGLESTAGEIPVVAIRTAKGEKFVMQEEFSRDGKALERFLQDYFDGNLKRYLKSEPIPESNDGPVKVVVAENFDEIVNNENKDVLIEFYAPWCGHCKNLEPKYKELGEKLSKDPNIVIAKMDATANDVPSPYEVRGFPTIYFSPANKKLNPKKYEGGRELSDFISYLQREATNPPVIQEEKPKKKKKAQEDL", "test": "(§1) Inhibition of N-(4-(5,5-Difluoro-1,3,7,9-tetramethyl-5H-4(Gamma4),5(Gamma4)-dipyrrolo[1,2-c:2',1'-f][1,3,2]diazaborinin-10-yl))-N-(2-(4-((6-hydroxybenzo[d]-[1,3]dioxol-5-yl)(piperidin-1-yl)methyl)benzamido)ethyl)-benzamide binding to recombinant PDIA3 (unknown origin) measured after 24 hrs by PAGE analysis"}, "[2]": {"target": "T2, Protein disulfide-isomerase (Homo sapiens, UniProt P07237)", "test": "Inhibition of recombinant human wild-type N-terminal His-tagged PDIA1 expressed in Escherichia coli strain BL21(DE3) using bovine insulin as substrate preincubated for 1 hr followed by substrate addition", "outline": "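IC50 from dose-response curves; PDI reductase assay for enzyme, MTT in U-87 MG cells for cytotoxicity; mean ± SD of at least three independent experiments.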"}, "[3]": {"target": "T3, Protein disulfide-isomerase A2 (Homo sapiens, UniProt Q13087)", "T3 sequence (Q13087 whole entry)": "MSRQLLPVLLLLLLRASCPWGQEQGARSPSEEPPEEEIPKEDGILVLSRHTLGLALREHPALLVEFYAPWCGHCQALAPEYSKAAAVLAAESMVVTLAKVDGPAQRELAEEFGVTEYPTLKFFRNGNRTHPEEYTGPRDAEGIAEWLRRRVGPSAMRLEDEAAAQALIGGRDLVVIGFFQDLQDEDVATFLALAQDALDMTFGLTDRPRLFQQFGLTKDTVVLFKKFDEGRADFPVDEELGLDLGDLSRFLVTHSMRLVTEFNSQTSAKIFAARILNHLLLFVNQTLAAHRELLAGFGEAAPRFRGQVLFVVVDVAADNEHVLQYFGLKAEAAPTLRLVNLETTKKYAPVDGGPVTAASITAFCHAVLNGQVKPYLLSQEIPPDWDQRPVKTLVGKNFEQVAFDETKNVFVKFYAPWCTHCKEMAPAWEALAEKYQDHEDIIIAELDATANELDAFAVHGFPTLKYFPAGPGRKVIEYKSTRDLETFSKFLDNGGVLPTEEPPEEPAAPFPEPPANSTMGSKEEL", "test": "as §1, with “PDIA2” for “PDIA3”"}, "[4]": {"target": "T2, Protein disulfide-isomerase", "test": "as §1, with “PDIA1 in human U-87 MG cell lysates” for “recombinant PDIA3 (unknown origin)”", "assay_type": "subcellular"}, "U-87MG ATCC [5]": {"tested_on": "U-87MG ATCC", "test": "Upregulation of NQO1 gene expression in human U-87 MG cells at 20 uM incubated for 4 hrs followed by Bru addition during last 30 mins of incubation by Trizol reagent based gene sequencing analysis", "assay_type": "functional, cell-based"}, "U-87MG ATCC [6]": {"tested_on": "U-87MG ATCC", "test": "Upregulation of SLC7A11 gene expression in human U-87 MG cells at 20 uM incubated for 4 hrs followed by Bru addition during last 30 mins of incubation by Trizol reagent based gene sequencing analysis", "assay_type": "functional, cell-based"}, "U-87MG ATCC [7]": {"tested_on": "U-87MG ATCC", "test": "Upregulation of HSPA5 gene expression in human U-87 MG cells at 20 uM incubated for 4 hrs followed by Bru addition during last 30 mins of incubation by Trizol reagent based gene sequencing analysis", "assay_type": "functional, cell-based"}, "[8]": {"test": "Effect on total CALR expression in human U-87 MG cells at 20 uM measured after 12 to 48 hrs by Western blot analysis", "assay_type": "ADME, cell-based", "conditions": "u-87mg atcc, time 12-48 hrs"}, "U-87MG ATCC [9]": {"tested_on": "U-87MG ATCC", "test": "Upregulation of CALR gene expression in human U-87 MG cells at 20 uM incubated for 4 hrs followed by Bru addition during last 30 mins of incubation by Trizol reagent based gene sequencing analysis", "assay_type": "functional, cell-based"}, "U-87MG ATCC [10]": {"tested_on": "U-87MG ATCC", "test": "Upregulation of MYZAP gene expression in human U-87 MG cells at 20 uM incubated for 4 hrs followed by Bru addition during last 30 mins of incubation by Trizol reagent based gene sequencing analysis", "assay_type": "functional, cell-based"}}, "note": "The source made the active and inactive calls. No cut-off for these calls is given here.", "data": [{"smiles": "Oc1cc2c(cc1C(c1ccccc1)N1CCCCC1)OCO2", "note": "(stereo unspecified)", "values": [{"measurement": "inhibition (INH)", "setting": "[1]", "value": "Dose-dependent effect"}, {"measurement": "IC50", "setting": "[2]", "value": 2900, "unit": "nM"}, {"measurement": "inhibition (INH)", "setting": "[3]", "value": "Dose-dependent effect"}, {"measurement": "inhibition", "setting": "[4]", "value": "Dose-dependent effect"}]}, {"smiles": "Oc1c(C(c2ccncc2)N2CCCCC2)ccc2ccoc12", "note": "(stereo unspecified)", "values": [{"measurement": "Activity", "setting": "U-87MG ATCC [5]", "value": "Active"}, {"measurement": "IC50", "setting": "[2]", "value": "< 200", "unit": "nM"}, {"measurement": "Activity", "setting": "U-87MG ATCC [6]", "value": "Active"}, {"measurement": "Activity", "setting": "U-87MG ATCC [7]", "value": "Active"}, {"measurement": "Activity", "setting": "[8]", "value": "Non-Toxic"}, {"measurement": "Activity", "setting": "U-87MG ATCC [9]", "value": "Active"}, {"measurement": "Activity", "setting": "U-87MG ATCC [10]", "value": "Active"}]}]}
